In ChEMBL document CHEMBL4316617, “Inhibition of the FAD containing ER oxidoreductin 1 (Ero1) protein by EN-460 as a strategy for treatment of multiple myeloma” (Bioorg Med Chem, 2019):
Active and inactive are the calls of the source. No cut-off for these calls is given here.

Columns and labels:
MM1.S = experiment: Cytotoxicity against human MM1S cells assessed as reduction in cell viability measured after 72 hrs by MTT assay; format: functional, cell-based
In short: (§1)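 MM cell lines exposed to compound for 72 h. MTT (50 μl of 2 mg/ml) added for 4 h, formazan dissolved in DMSO, absorbance read at 570 nm. IC50 calculated; mean ± SD of 3 independent experiments.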

[1] = test system: T1, ERO1-like protein alpha (Homo sapiens), Q96HE7 [C104A,C131A,C166A]; experiment: (§2) Inhibition of recombinant human Ero1Lalpha C104A/C131A/C166A triple mutant (22 to 468 residues) expressed in Escherichia coli BL21(DE3)-RIL measured after 30 mins by Amplex red dye based fluorescence assay
T1 sequence (whole entry): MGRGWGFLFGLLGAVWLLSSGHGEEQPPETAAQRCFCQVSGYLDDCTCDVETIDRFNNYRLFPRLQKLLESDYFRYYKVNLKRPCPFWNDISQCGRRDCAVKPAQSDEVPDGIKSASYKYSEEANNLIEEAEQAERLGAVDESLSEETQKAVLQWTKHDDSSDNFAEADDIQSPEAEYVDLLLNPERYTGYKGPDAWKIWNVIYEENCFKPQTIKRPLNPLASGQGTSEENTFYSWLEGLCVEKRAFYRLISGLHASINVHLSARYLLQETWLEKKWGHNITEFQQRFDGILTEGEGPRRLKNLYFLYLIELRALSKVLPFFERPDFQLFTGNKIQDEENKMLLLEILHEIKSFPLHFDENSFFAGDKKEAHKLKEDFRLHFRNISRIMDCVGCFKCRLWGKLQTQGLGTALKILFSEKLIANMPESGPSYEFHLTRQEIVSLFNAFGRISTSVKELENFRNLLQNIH

ERO1-like protein alpha [2] = target: T2, ERO1-like protein alpha (Homo sapiens, UniProt Q96HE7, C104A/C131A/C166A); experiment: as §2
U-266 [3] = experiment: Cytotoxicity against human U266 cells assessed as reduction in cell viability measured after 72 hrs by MTT assay; format: functional, cell-based; details: U-266, 72 h; in short: as §1
[4] = test system: T1, ERO1-like protein alpha (Homo sapiens), Q96HE7 [C104A,C131A,C166A]; experiment: Binding affinity to recombinant human Ero1Lalpha C104A/C131A/C166A triple mutant (22 to 468 residues) expressed in Escherichia coli BL21(DE3)-RIL assessed as melting temperature at 20 uM by SYPRO orange protein gel staining based differential scanning fluorimetry (reference value: 53.15 +/- 0.15 degreeC)
[5] = Solubility of the compound at >200 uM; format: physicochemical
[6] = target: Protein disulfide-isomerase (Homo sapiens) (UniProt P07237); experiment: Binding affinity to recombinant human His-tagged PDI (18 to 479 residues) expressed in Escherichia coli assessed as melting temperature at 20 uM by SYPRO orange protein gel staining based differential scanning fluorimetry (reference value: 58.86 +/- 0.12 degreeC)
Chain of Protein disulfide-isomerase (Homo sapiens) (P07237 18-508 limits assumed): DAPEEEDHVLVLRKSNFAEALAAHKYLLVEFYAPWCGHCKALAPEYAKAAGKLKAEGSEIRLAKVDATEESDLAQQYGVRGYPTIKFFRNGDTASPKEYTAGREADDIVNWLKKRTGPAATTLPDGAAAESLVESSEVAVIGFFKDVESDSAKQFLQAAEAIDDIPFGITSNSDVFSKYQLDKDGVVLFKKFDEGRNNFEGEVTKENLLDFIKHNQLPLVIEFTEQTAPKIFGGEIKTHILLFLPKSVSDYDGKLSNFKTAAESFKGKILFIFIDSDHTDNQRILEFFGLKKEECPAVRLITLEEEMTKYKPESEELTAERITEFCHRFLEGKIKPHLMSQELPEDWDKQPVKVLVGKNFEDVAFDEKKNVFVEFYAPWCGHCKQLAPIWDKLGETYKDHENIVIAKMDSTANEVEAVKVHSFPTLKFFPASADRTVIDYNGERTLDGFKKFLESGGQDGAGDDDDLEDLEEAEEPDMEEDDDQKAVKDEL

[7] = target: T3, Amine oxidase [flavin-containing] B (Homo sapiens, UniProt P27338); experiment: Inhibition of MAOB (unknown origin) using kynuramine as substrate
T3 sequence (P27338 whole entry): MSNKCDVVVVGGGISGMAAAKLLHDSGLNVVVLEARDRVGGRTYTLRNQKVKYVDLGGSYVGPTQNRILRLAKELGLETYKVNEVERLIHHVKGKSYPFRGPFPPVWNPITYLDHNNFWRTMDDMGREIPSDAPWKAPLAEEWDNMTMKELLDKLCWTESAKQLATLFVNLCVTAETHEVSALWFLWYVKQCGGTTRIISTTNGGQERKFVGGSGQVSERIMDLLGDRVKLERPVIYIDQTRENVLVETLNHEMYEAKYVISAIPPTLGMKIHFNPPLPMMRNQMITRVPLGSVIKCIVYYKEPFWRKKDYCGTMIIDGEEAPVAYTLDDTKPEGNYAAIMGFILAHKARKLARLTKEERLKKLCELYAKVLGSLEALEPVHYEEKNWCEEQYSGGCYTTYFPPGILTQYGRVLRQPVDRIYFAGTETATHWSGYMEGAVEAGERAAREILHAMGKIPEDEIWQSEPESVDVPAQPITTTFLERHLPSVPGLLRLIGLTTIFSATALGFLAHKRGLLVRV
In short: (§3)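 Purchased MAO-A or MAO-B activity measured as kynuramine metabolism, with fluorescence read at Ex 310/Em 380 nm. IC50 fitted, N = 2.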

U-266 [8] = experiment: Induction of endoplasmic reticulum stress in human U266 cells assessed as increase in ATF4 level measured after 2 to 8 hrs by Western blot analysis; format: functional, cell-based
In short: (§4)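 U266 cells treated with compound or DMSO for 2, 4 and 8 h. Lysates resolved on 8–10% SDS-PAGE and transferred to PVDF. Blocked in 5% milk/TBST, probed overnight at 4 °C for p-eIF2α, ATF4 and ATF6 (this antibody detects full-length ATF6 only), with β-actin as loading control. Chemiluminescent detection; n = 3.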

U-266 [9] = experiment: Induction of endoplasmic reticulum stress in human U266 cells assessed as reduction in full length ATF6 measured after 2 to 8 hrs by Western blot analysis; format: functional, cell-based; in short: as §4
PBMC = experiment: Cytotoxicity against PBMC (unknown origin) assessed as cell death; format: cell-based
[10] = target: T4, Amine oxidase [flavin-containing] A (Homo sapiens, UniProt P21397); experiment: Inhibition of MAOA (unknown origin) using kynuramine as substrate; in short: as §3
T4 sequence (P21397 whole entry): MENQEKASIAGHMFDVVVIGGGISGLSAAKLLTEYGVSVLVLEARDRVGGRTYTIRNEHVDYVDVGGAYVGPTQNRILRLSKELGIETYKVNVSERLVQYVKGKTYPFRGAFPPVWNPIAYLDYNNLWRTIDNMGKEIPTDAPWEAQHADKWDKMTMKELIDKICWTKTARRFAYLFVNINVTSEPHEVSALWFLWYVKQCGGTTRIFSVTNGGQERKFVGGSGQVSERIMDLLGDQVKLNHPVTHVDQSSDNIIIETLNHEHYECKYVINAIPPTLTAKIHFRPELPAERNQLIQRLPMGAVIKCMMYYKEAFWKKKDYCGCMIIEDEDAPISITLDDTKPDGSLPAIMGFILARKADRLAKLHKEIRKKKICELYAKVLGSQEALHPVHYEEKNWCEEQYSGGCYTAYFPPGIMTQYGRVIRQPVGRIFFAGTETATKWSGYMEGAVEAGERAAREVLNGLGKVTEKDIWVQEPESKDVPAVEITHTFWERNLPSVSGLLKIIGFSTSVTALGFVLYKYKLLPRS

U-266 [11] = experiment: Induction of apoptosis in human U266 cells at 12.5 to 50 uM measured after 18 hrs by Annexin V-FITC/propidium iodide staining based flow cytometry; format: functional, cell-based
In short: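 U266 cells treated with compound or DMSO vehicle for 18 h, washed in ice-cold PBS, then stained with Annexin V-FITC/PI in binding buffer for 15 min at 37 °C in the dark. At least 10,000 cells analysed by flow cytometry. Mean ± SD, n = 3 independent experiments.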

U-266 [12] = experiment: Induction of endoplasmic reticulum stress in human U266 cells assessed as increase in eIF2alpha phosphorylation measured after 2 to 8 hrs by Western blot analysis; format: functional, cell-based; in short: as §4
[13] = target: Lysine-specific histone demethylase 1A (Homo sapiens, UniProt O60341); experiment: Inhibition of recombinant human LSD1 using ARTK(diMethyl)QTARKSTGGKAPRKQLAPRKQLA as substrate measured after 30 mins by ADHP/horseradish peroxidase coupled fluorescence assay
In short: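 LSD-1 activity measured with a commercial kit following the manufacturer's instructions. IC50 fitted, N = 2.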

ERO1-like protein alpha [14] = target: T2, ERO1-like protein alpha; experiment: Inhibition of recombinant human Ero1Lalpha C104A/C131A/C166A triple mutant (22 to 468 residues) expressed in Escherichia coli BL21(DE3)-RIL using human PDI as substrate measured after 30 mins by Amplex red dye based fluorescence assay
[15] = test system: T1, ERO1-like protein alpha (Homo sapiens), Q96HE7 [C104A,C131A,C166A]; experiment: Competitive inhibition of recombinant human Ero1Lalpha C104A/C131A/C166A triple mutant (22 to 468 residues) expressed in Escherichia coli BL21(DE3)-RIL using varying levels of human PDI as substrate by Lineweaver-burk plot analysis
[16] = Solubility of the compound in pH 7.4 phosphate buffered saline; format: physicochemical; details: buffer

| Structure (SMILES) | IC50 (MM1.S) [µM] | inhibition [1] | IC50 (ERO1-like protein alpha [2]) [µM] | IC50 (U-266 [3]) [µM] | Tm [4] [°C] | solubility [5] | Tm [6] [°C] | IC50 [7] [µM] | Activity (U-266 [8]) | Activity (U-266 [9]) | Activity (PBMC) | IC50 [10] [µM] | Activity (U-266 [11]) | Activity (U-266 [12]) | IC50 [13] [µM] | IC50 (ERO1-like protein alpha [14]) [µM] | inhibition [15] | solubility [16] |
| --- | --- | --- | --- | --- | --- | --- | --- | --- | --- | --- | --- | --- | --- | --- | --- | --- | --- | --- |
| [N-]=[N+]=Nc1cccc(-c2ccc(/C=C3/C(=O)N(c4ccc(Cl)c(C(=O)O)c4)N=C3C(F)(F)F)o2)c1 | 18.8 | Dose-dependent effect | 12.2 | 14.7 | 59.8 | Insoluble | 57.7 | – | – | – | – | – | – | – | – | – | – | – |
| O=C(O)c1cc(N2N=C(C(F)(F)F)/C(=C/c3ccc(-c4ccccc4)o3)C2=O)ccc1Cl | 14.7 | Dose-dependent effect | 12.7 | 10.1 | 55.9 | Insoluble | 59.2 | 30.6 | Active | Active | Toxic | 7.91 | Active | Active | 4.16 | 22.1 | Active | – |
| [N-]=[N+]=Nc1ccc(-c2ccc(/C=C3/C(=O)N(c4ccc(Cl)c(C(=O)O)c4)N=C3C(F)(F)F)o2)cc1 | 17.3 | – | – | 7.03 | – | – | – | – | – | – | – | – | – | – | – | – | – | Insoluble |
